Source: ChEMBL document CHEMBL2417474, “Synthesis, antiproliferative and anti-inflammatory activities of some novel 6-aryl-2-(p-(methanesulfonyl)phenyl)-4,5-dihydropyridazi-3(2H)-ones” (Eur J Med Chem, 2013)

Tests used:
Type in all cases: functional
[1] = test system: T47D; assay: Growth inhibition of human T47D cells assessed as cell growth at 10 uM after 48 hrs by sulforhodamine B assay; details: read-out: Activity
Outline: (§1)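 Single-dose NCI screen. Tumor lines were cultured in medium with 5% fetal calf serum and 2 mM L-glutamine, preincubated 24 h, then given compound in DMSO. After 48 h continuous exposure, cell growth was estimated by sulforhodamine B protein assay.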

[2] = test system: MDA-MB-231; assay: Growth inhibition of human MDA-MB-231 cells assessed as cell growth at 10 uM after 48 hrs by sulforhodamine B assay; details: MDA-MB-231, 48 h, read-out: Activity
[3] = Growth inhibition of human Hs 578T cells assessed as cell growth at 10 uM after 48 hrs by sulforhodamine B assay; details: read-out: Activity
[4] = test system: PC-3; assay: Growth inhibition of human PC3 cells assessed as cell growth at 10 uM after 48 hrs by sulforhodamine B assay; details: PC-3, 48 h, read-out: Activity
[5] = test system: SN12C; assay: Growth inhibition of human SN12C cells assessed as cell growth at 10 uM after 48 hrs by sulforhodamine B assay; details: read-out: Activity
[6] = test system: TK-10; assay: Growth inhibition of human TK10 cells assessed as cell growth at 10 uM after 48 hrs by sulforhodamine B assay; details: TK-10, 48 h, read-out: Activity; outline: as §1
[7] = test system: 786-0; assay: Growth inhibition of human 786-0 cells assessed as cell growth at 10 uM after 48 hrs by sulforhodamine B assay; details: 786-0, 48 h, read-out: Activity
[8] = test system: SK-OV-3; assay: Growth inhibition of human SKOV3 cells assessed as cell growth at 10 uM after 48 hrs by sulforhodamine B assay; details: SK-OV-3, 48 h, read-out: Activity
[9] = test system: OVCAR-4; assay: Growth inhibition of human OVCAR4 cells assessed as cell growth at 10 uM after 48 hrs by sulforhodamine B assay; details: OVCAR-4, 48 h, read-out: Activity
[10] = test system: UACC-257; assay: Growth inhibition of human UACC257 cells assessed as cell growth at 10 uM after 48 hrs by sulforhodamine B assay; details: UACC-257, 48 h, read-out: Activity; outline: as §1
[11] = test system: SK-MEL-5; assay: Growth inhibition of human SK-MEL-5 cells assessed as cell growth at 10 uM after 48 hrs by sulforhodamine B assay; details: SK-MEL-5, 48 h, read-out: Activity
[12] = test system: SK-MEL-2; assay: Growth inhibition of human SK-MEL-2 cells assessed as cell growth at 10 uM after 48 hrs by sulforhodamine B assay; details: SK-MEL-2, 48 h, read-out: Activity
[13] = test system: MDA-MB-435; assay: Growth inhibition of human MDA-MB-435 cells assessed as cell growth at 10 uM after 48 hrs by sulforhodamine B assay; details: MDA-MB-435, 48 h, read-out: Activity
[14] = test system: SW-620; assay: Growth inhibition of human SW620 cells assessed as cell growth at 10 uM after 48 hrs by sulforhodamine B assay; details: SW-620, 48 h, read-out: Activity; outline: as §1
[15] = test system: T47D; assay: Growth inhibition of human T47D cells after 48 hrs by sulforhodamine B assay
Outline: (§2)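 NCI 60-line panel. Cells were grown in medium with 5% fetal calf serum and 2 mM L-glutamine and preincubated 24 h in plates. Compound in DMSO was added at 10^-4 to 10^-8 M (five 10-fold levels), with continuous exposure for 48 h. Growth was read by SRB protein staining. GI50 is the concentration giving 50% reduction in net protein increase versus control cells.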

[16] = test system: BT-549; assay: Growth inhibition of human BT549 cells after 48 hrs by sulforhodamine B assay; details: BT-549, 48 h
Outline: (§3)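 NCI 60-cell-line panel grown in RPMI-type medium with 5% fetal calf serum and 2 mM L-glutamine. Cells preincubated 24 h, then exposed continuously for 48 h to compound in DMSO at 10^-4 to 10^-8 M (five 10-fold levels). Growth read by SRB protein stain. GI50 is the concentration giving a 50% reduction in net protein increase relative to control cells.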

[17] = Growth inhibition of human Hs 578T cells after 48 hrs by sulforhodamine B assay; outline: as §3
[18] = test system: UO-31; assay: Growth inhibition of human UO31 cells after 48 hrs by sulforhodamine B assay; details: UO-31, 48 h; outline: as §2
[19] = test system: SK-OV-3; assay: Growth inhibition of human SKOV3 cells after 48 hrs by sulforhodamine B assay; details: SK-OV-3, 48 h
Outline: (§4)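 NCI 60-cell-line panel. Cells were grown in medium with 5% fetal calf serum and 2 mM L-glutamine, then preincubated 24 h in plates. Compounds were added from DMSO at five 10-fold concentrations from 100 to 0.01 µM and left on cells continuously for 48 h. Cell growth was read by sulforhodamine B protein stain. GI50 is the concentration that halves net protein increase relative to control cells.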

[20] = Growth inhibition of human NCI-ADR-RES cells after 48 hrs by sulforhodamine B assay; outline: as §4
[21] = test system: UACC-257; assay: Growth inhibition of human UACC257 cells after 48 hrs by sulforhodamine B assay; details: UACC-257, 48 h; outline: as §2
[22] = test system: UACC-62; assay: Growth inhibition of human UACC62 cells after 48 hrs by sulforhodamine B assay; details: UACC-62, 48 h; outline: as §2
[23] = test system: MDA-MB-435; assay: Growth inhibition of human MDA-MB-435 cells after 48 hrs by sulforhodamine B assay; details: MDA-MB-435, 48 h; outline: as §4
[24] = test system: SNB-75; assay: Growth inhibition of human SNB75 cells after 48 hrs by sulforhodamine B assay; details: SNB-75, 48 h; outline: as §4
[25] = test system: SF-539; assay: Growth inhibition of human SF539 cells after 48 hrs by sulforhodamine B assay; details: SF-539, 48 h; outline: as §4
[26] = test system: SF-295; assay: Growth inhibition of human SF295 cells after 48 hrs by sulforhodamine B assay; details: SF-295, 48 h; outline: as §4
[27] = test system: KM12; assay: Growth inhibition of human KM12 cells after 48 hrs by sulforhodamine B assay; details: KM12, 48 h; outline: as §3
[28] = test system: NCI-H522; assay: Growth inhibition of human NCI-H522 cells after 48 hrs by sulforhodamine B assay; details: NCI-H522, 48 h; outline: as §4
[29] = test system: NCI-H226; assay: Growth inhibition of human NCI-H226 cells after 48 hrs by sulforhodamine B assay; details: NCI-H226, 48 h; outline: as §4
[30] = test system: SR; assay: Growth inhibition of human SR cells after 48 hrs by sulforhodamine B assay; outline: as §4
[31] = read-out: LC50 (the source's name)

Cc1ccc(C2=NN(c3ccc(S(C)(=O)=O)cc3)C(=O)CC2)cc1
growth at 10 µM [1]: 32.7%
growth at 10 µM [2]: 47.8%
growth at 10 µM [3]: -1.17%
growth at 10 µM [4]: 29.3%
growth at 10 µM [5]: 39.7%
growth at 10 µM [6]: 67%
growth at 10 µM [7]: 38.3%
growth at 10 µM [8]: 19.9%
growth at 10 µM [9]: 60.8%
growth at 10 µM [10]: 50.7%
growth at 10 µM [11]: 13.9%
growth at 10 µM [12]: 6.35%
growth at 10 µM [13]: -61.2%
growth at 10 µM [14]: 8.58%
GI50 [15]: 2.08 µM
LC50 [15]: > 100 µM
TGI [15]: > 100 µM
GI50 [16]: 0.6 µM
TGI [16]: > 100 µM
CC50 [16, 31]: > 100 µM
GI50 [17]: 0.46 µM
LC50 (concentration giving 50% net cell kill) [17]: > 100 µM
GI50 [18]: 4.72 µM
LC50 (concentration killing 50% of cells) [18]: > 100 µM
TGI [18]: > 100 µM
GI50 [19]: 1.15 µM
LC50 [19]: > 100 µM
TGI [19]: 20.7 µM
GI50 [20]: 0.27 µM
LC50 [20]: > 100 µM
GI50 [21]: 0.61 µM
LC50 (concentration killing 50% of cells) [21]: > 100 µM
TGI [21]: > 100 µM
GI50 [22]: 0.46 µM
LC50 (50% net cell kill concentration) [22]: > 100 µM
TGI [22]: > 100 µM
GI50 [23]: 0.12 µM
LC50 (concentration killing 50% of starting cells) [23]: > 100 µM
TGI [23]: 0.39 µM
GI50 [24]: 0.54 µM
TGI [24]: > 9.25 µM
CC50 [24, 31]: > 100 µM
GI50 [25]: 1.02 µM
TGI [25]: 17.4 µM
CC50 [25, 31]: > 100 µM
GI50 [26]: 0.4 µM
LC50 (concentration killing 50% of cells present at start) [26]: > 100 µM
TGI [26]: 5.36 µM
GI50 [27]: 0.44 µM
LC50 [27]: > 100 µM
TGI [27]: > 100 µM
GI50 [28]: 0.22 µM
LC50 (concentration killing 50% of starting cells) [28]: > 100 µM
TGI [28]: 1 µM
GI50 [29]: 0.43 µM
TGI [29]: > 100 µM
CC50 [29, 31]: > 100 µM
GI50 [30]: 0.29 µM
LC50 [30]: > 100 µM
TGI [30]: > 100 µM

O=c1[nH]cc(F)c(=O)[nH]1 [FLUOROURACIL]
GI50 [15]: 8.12 µM
GI50 [16]: 10.6 µM
GI50 [17]: 9.77 µM
GI50 [18]: 1.42 µM
GI50 [19]: 21.8 µM
GI50 [20]: 0.31 µM
GI50 [21]: 3.55 µM
GI50 [22]: 0.52 µM
GI50 [23]: 0.07 µM
GI50 [24]: 78.7 µM
GI50 [25]: 0.06 µM
GI50 [26]: 0.22 µM
GI50 [27]: 0.21 µM
GI50 [28]: 7.27 µM
GI50 [29]: 54.7 µM
GI50 [30]: 0.02 µM
